Sampled rows, rich in hits. Any-hit rate of the full collection: about 1.5%.
Casp6 inh: caspase-6 (human) enzyme inhibition | 350,000 tested, 0.53% active | AID 686996 | purified caspase-6, Z-VEID-R110 cleavage fluorescence | inhibition, % at 12.5 µM;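 active = mean inhibition across replicates at least about 35%, with every replicate also reaching that limit, limit read from the data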
Target sequence (P55212 24-179 limits assumed): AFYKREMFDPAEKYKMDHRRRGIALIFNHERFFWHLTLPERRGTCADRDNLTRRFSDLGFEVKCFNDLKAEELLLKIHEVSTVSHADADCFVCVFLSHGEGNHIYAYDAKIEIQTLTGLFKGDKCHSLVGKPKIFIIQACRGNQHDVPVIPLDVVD
Target sequence (P55212 194-293 limits assumed): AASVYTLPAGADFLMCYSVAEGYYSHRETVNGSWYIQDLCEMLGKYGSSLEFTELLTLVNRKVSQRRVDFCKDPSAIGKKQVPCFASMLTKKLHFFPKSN
DNMT1 block: DNMT1 (human) enzyme inhibition. AID 588458. 360,000 tested, 0.83% active. inhibition (reported as % activation of signal), % at 10 µM. P26358. DNMT1 molecular beacon, Hinp1I cleavage, fluorescence
NSD2 inh: blocks human histone methyltransferase NSD2. NSD2 peptide methylation, AlphaScreen, 120 min. inhibition, % at 12.5 µM. 310,000 tested, 0.54% active
NS3 helicase inh: inhibitors of Hepatitis C virus NS3 helicase | NS3 helicase DNA unwinding, Cy5 molecular beacon fluorescence | inhibition, % at 10.9 µM | 290,000 tested, 0.56% active;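 active = inhibition above the mean of all tested compounds plus 3 SD, set per campaign, cut at about 35% in these data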
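Assay system – hepatitis C virus NS3 helicase domain fragment enzyme · Buffer or medium – MOPS pH 6.5, MgCl2, DTT, Tween20, BSA · Reagent – Cy5/quencher beacon DNA duplex and ATP to start · Compound – single 10.9 µM dose · Timing – 1 h at 25 °C · Technique – Cy5 beacon fluorescence read at start and 1 h · Measure – % inhibition of unwinding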
DNMT1 inh conf: DNMT1 inhibition confirmation, single concentration; shares compounds with DNMT1 block; DNMT1 molecular beacon HinP1I cleavage, fluorescence; inhibition, % at 10 µM; 2,300 tested, 8% active; AID 602385;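 active = average inhibition of at least 30% in the single-concentration confirmation test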
Beacon interf: counter-screen for DNMT1 inhibitors: spectral interference; DNMT1 molecular beacon spectral interference counterscreen, fluorescence 485/520; 2,300 tested, 1% active; activation (fluorescence interference), % at 10 µM; shares compounds with DNMT1 block;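 active = activation of at least 30% at 10 µM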;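 also: DNMT1 catalytic domain with a HinP1I cleavage step and a FAM/dabcyl DNA beacon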
Each line names hits and unclear results; the compound was inactive in the other large screens (follow-up assays come after a bar, where shown). Rule as the data show it, unless noted: active = inhibition above about 50%; inactive = the rest.

CC(OC(=O)c1cccs1)C(=O)NC1CCCCC1C (stereo not drawn)	none (no result: NS3 helicase inh)
COc1ccc(S(=O)(=O)Nc2ccc(S(=O)(=O)Nc3cc(C)nc(C)n3)cc2)cc1OC	DNMT1 block 76 | DNMT1 inh conf inactive | Beacon interf inactive
Cc1cccc(Nc2nnc(SCC(=O)NC(=O)Nc3ccc4c(c3)OCCO4)s2)c1	DNMT1 block 50 | DNMT1 inh conf inactive | Beacon interf inactive
CC(=O)Oc1cccc(/C=c2\sc3nc(-c4ccco4)nn3c2=O)c1	DNMT1 block 61 (no result: Casp6 inh, NSD2 inh) | DNMT1 inh conf inactive | Beacon interf inactive
C=CCNc1nc(C(=O)OCC(=O)c2cccc(Br)c2)cs1	DNMT1 block 59 (no result: NS3 helicase inh) | DNMT1 inh conf inactive | Beacon interf inactive
Cc1csc(N=Cc2ccc([N+](=O)[O-])o2)n1	DNMT1 block 86 (no result: NS3 helicase inh) | DNMT1 inh conf inactive | Beacon interf inactive
CC(C)C#Cc1cnc2c(c1)C(=O)N([C@@H](C)CO)C[C@H](C)[C@@H](CN(C)C(=O)C1CCC1)O2	none (no result: DNMT1 block, NSD2 inh, NS3 helicase inh)
CCc1ccc(C(=O)COC(=O)c2cc([N+](=O)[O-])ccc2NCCO)cc1	DNMT1 block 90 | DNMT1 inh conf inactive | Beacon interf inactive
COc1cccc(S(=O)(=O)Nc2ccc3c(c2)C(=O)N(C)C[C@H](OC)[C@@H](C)CN[C@@H](C)CO3)c1	none (no result: DNMT1 block, NSD2 inh, NS3 helicase inh)
COc1cc(Br)c(/C=C/c2ccc3cccc(O)c3n2)cc1OC	none
COc1ccc2cc(/C=N/NC(=O)CN3CCOCC3)c(Cl)nc2c1	none (no result: Casp6 inh, DNMT1 block, NS3 helicase inh)
CC(C)NC(=O)N(C)C[C@@H]1Oc2c(NS(=O)(=O)c3ccc(Cl)cc3)cccc2C(=O)N([C@@H](C)CO)C[C@@H]1C	none (no result: DNMT1 block, NSD2 inh, NS3 helicase inh)
CC(=O)OCCc1c2ccccc2c(CCCN(C)C)c2ccccc12	DNMT1 block 51 (no result: NS3 helicase inh) | DNMT1 inh conf inactive | Beacon interf inactive
O=C(c1cccc(C(F)(F)F)c1)N1CCOc2ccccc21	DNMT1 block 54 | DNMT1 inh conf inactive | Beacon interf inactive
CCc1ccc([C@H]2C(C(=O)O)=C[C@@H](CC)N2S(=O)(=O)c2ccc(C)cc2)cc1	DNMT1 block 74 (no result: NSD2 inh, NS3 helicase inh) | DNMT1 inh conf inactive | Beacon interf inactive
O=C(C1CCCC1)N1CC(=O)N2[C@@H](CO)[C@H](c3ccc(C#Cc4cccc(F)c4)cc3)[C@@H]2C1	none (no result: DNMT1 block, NSD2 inh, NS3 helicase inh)
c1ccc(-c2nc(-c3ccco3)n3ccccc23)cc1	DNMT1 block 57 | DNMT1 inh conf inactive | Beacon interf inactive
COc1ccc(S(=O)(=O)N(C)C[C@H]2OCCCC[C@@H](C)Oc3ccc(NS(=O)(=O)c4cn(C)cn4)cc3C(=O)N([C@H](C)CO)C[C@H]2C)cc1	none (no result: DNMT1 block, NSD2 inh, NS3 helicase inh)
Cc1ccc(-c2nc3ccccc3s2)cc1NC(=S)NC(=O)/C=C/c1ccco1	DNMT1 block 54 (no result: Casp6 inh) | DNMT1 inh conf inactive | Beacon interf inactive
Cn1c(SCC(=O)NC2CCCC2)nnc1-c1ccncc1	none (no result: Casp6 inh)
CCCCn1c(N)c(N(CC(C)C)C(=O)CCCc2nc3ccccc3s2)c(=O)[nH]c1=O	none (no result: NS3 helicase inh)
CCOc1ccc(NC(=O)CCCc2cc(-c3ccc(OCC)cc3)on2)cc1	DNMT1 block 57 (no result: Casp6 inh, NSD2 inh) | DNMT1 inh conf inactive | Beacon interf inactive
CCCCc1nnc(NC(=O)CSc2nc(O)c(Cc3ccccc3)c(=O)[nH]2)s1	none
CCOc1ccc(CNC(=O)CCc2cn(Cc3ccccc3)c3ccccc23)cc1	none (no result: NSD2 inh)
C=CCn1c(N)c(C(=O)OC(C)CC)c2nc3ccccc3nc21 (stereo not drawn)	DNMT1 block 70 (no result: Casp6 inh) | DNMT1 inh conf inactive | Beacon interf inactive
CCN(C(=O)Cn1c(=O)n(-c2cc(OC)c(OC)c(OC)c2)c(=O)c2ccccc21)c1cccc(C)c1	DNMT1 block 130 | DNMT1 inh conf inactive | Beacon interf inactive
Cc1ccc(S(=O)(=O)N2CCCC2CNC(=O)C(=O)Nc2ccc(F)cc2)cc1 (stereo not drawn)	DNMT1 block 54 (no result: NS3 helicase inh) | DNMT1 inh conf inactive | Beacon interf inactive
O=C(CSc1nc2scc(-c3ccco3)c2c(=O)n1-c1ccccc1)N1CCOCC1	none (no result: Casp6 inh)
O=C(Nc1ccc(-c2nnn(CC(=O)N3CCN(C(=O)c4ccco4)CC3)n2)cc1)c1ccccc1F	none (no result: DNMT1 block)
O=c1c(C=Nc2ccc(Cl)cc2)c[nH]n1-c1cccc(Cl)n1	DNMT1 block 75 (no result: Casp6 inh) | DNMT1 inh conf inactive | Beacon interf inactive
C/C=C/COC(=O)c1[nH]c2c(c1C)C(=O)CC(c1ccco1)C2 (stereo not drawn)	none (no result: NSD2 inh)
COc1cccc(N2CC34C=CC(O3)C(C(=O)O)C4C2=O)c1 (stereo not drawn)	DNMT1 block 53 (no result: Casp6 inh) | DNMT1 inh conf inactive | Beacon interf inactive
O=C(CC(F)(F)F)N1C[C@H]2[C@@H](c3ccccc31)[C@@H](CO)N2CC1CCCCC1	none (no result: DNMT1 block, NSD2 inh, NS3 helicase inh)
O=Cc1ccc(-c2nc3ccccc3s2)o1	none
O=C(N/N=C/c1ccc(OC(=O)c2ccc([N+](=O)[O-])cc2)cc1)c1cccnc1	none
CCCCC1=CC2=C(c3ccco3)C(=O)C(C)(OC(=O)c3ccc(OC)cc3)C(=O)C2=CN1Cc1ccco1 (stereo not drawn)	DNMT1 block 56 (no result: Casp6 inh, NSD2 inh, NS3 helicase inh) | DNMT1 inh conf inactive | Beacon interf inactive
O=C(Nc1cccc(S(=O)(=O)N2CCCC2)c1)c1ccc2c(c1)OCO2	DNMT1 block 95 | DNMT1 inh conf inactive | Beacon interf inactive
N#C/C(=C\c1c(N2CCC(C(N)=O)CC2)nc2ccccn2c1=O)C(=O)NCc1ccco1	DNMT1 block 64 (no result: Casp6 inh) | DNMT1 inh conf inactive | Beacon interf inactive
COc1ccc2cc(/C=N/NC(=O)CSCc3ccc([N+](=O)[O-])cc3)c(Cl)nc2c1	DNMT1 block 64 | DNMT1 inh conf inactive | Beacon interf inactive
Cc1ccc(C(=O)OC(C)C(=O)NC2CCCCC2C)s1 (stereo not drawn)	DNMT1 block 83 (no result: NS3 helicase inh) | DNMT1 inh conf inactive | Beacon interf inactive
O=C(Cc1ccccc1)N1CCN(C(=O)c2ccco2)CC1	none (no result: Casp6 inh)
COc1cc(CNCC(C)C)cc(Br)c1OCC(=O)Nc1ccccc1	DNMT1 block 87 (no result: Casp6 inh) | DNMT1 inh conf inactive | Beacon interf inactive
CC(C)(C)c1ccc(/C=N/NC(=O)C2CCCC2)cc1	DNMT1 block 77 | DNMT1 inh conf inactive | Beacon interf inactive
COc1ccc(C(=O)Oc2ccc(/C=N/NC(=O)Cc3ccc([N+](=O)[O-])cc3)cc2)cc1	DNMT1 block 53 (no result: Casp6 inh) | DNMT1 inh conf inactive | Beacon interf inactive
Cc1cc(NC(=O)c2ccco2)c(=O)n(Cc2cccc(C(F)(F)F)c2)c1	DNMT1 block 66 | DNMT1 inh conf inactive | Beacon interf inactive
CN1CCS/C1=C\C=C1/SC(=S)N(CC(=O)O)C1=O	DNMT1 block 63 | DNMT1 inh conf 57 | Beacon interf 60
O=C(C[C@@H]1C[C@@H]2c3cc(NC(=O)C4CCC4)ccc3O[C@@H]2[C@@H](CO)O1)NCc1cccc(F)c1	none (no result: DNMT1 block, NSD2 inh, NS3 helicase inh)
O=C(N=Nc1c(O)n(Cc2ccccc2)c2ccccc12)c1cc2ccccc2cc1O	DNMT1 block 82 | DNMT1 inh conf inactive | Beacon interf inactive

Screening data from PubChem.
